Results as given in ChEMBL document CHEMBL1138329, “Pharmacokinetic/pharmacodynamic model-guided identification of hypoxia-selective 1,2,4-benzotriazine 1,4-dioxides with antitumor activity: the role of extravascular transport” (J Med Chem, 2007).
pIC50: −log10 of the molar value.

Columns and labels:
[1] = Cmax in CD1 mouse at 562 umol/kg, ip; format: ADME, organism-based; design: dose 562 umol/kg, route intraperitoneal; details: in vivo
Procedure, shortened: (§1)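 Single i.p. dose to CD-1 homozygous nude mice, drug as HCl salt in 0.9% saline, 5% DMSO/saline or lactate buffer (pH 4.0). Plasma total drug measured by HPLC at 75 or 100% of MTD (MTD from 1.33-fold dose steps, 6 mice). Noncompartmental analysis gave AUC, Cmax and t1/2.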

HT-29 [2] = test: Cytotoxicity against human HT29 cells under hypoxic conditions after 4 hrs; format: functional, cell-based; details: HT-29, 4 h
[3] = Solubility in culture medium in presence of 5% fetal calf serum; format: physicochemical; details: culture medium with 5% fetal calf serum
SiHa [4] = test: Ratio of IC50 for SiHa cells under oxic conditions to hypoxic conditions after 4 hrs; format: functional, Homo sapiens
Mus musculus = test: Toxicity in ip dosed CD1 mouse; format: organism-based; details: in vivo
Procedure, shortened: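 MTD in CD-1 homozygous nude mice after single i.p. doses (HCl salts in saline, 5% DMSO/saline or lactate buffer pH 4.0), escalated in 1.33-fold increments. MTD taken as the highest dose causing no death, no body weight loss >15% and no other severe morbidity in any of 6 mice.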

[5] = AUC in CD1 mouse at 562 umol/kg, ip; format: ADME, organism-based; details: plasma; procedure, shortened: as §1
[6] = Half life in CD1 mouse at 562 umol/kg, ip; format: ADME, organism-based; details: in vivo; procedure, shortened: as §1
HT-29 [7] = test: Diffusion coefficient, D in HT29 multicellular layers; format: ADME, cell-based; details: human
Procedure, shortened: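 HT29 multicellular layers were grown 3 days on collagen-coated Teflon membranes, equilibrated 60 min under 95% O2/5% CO2 at 37 °C, then placed in a diffusion chamber. Donor and receiver were sampled up to 5 h and assayed by HPLC. D came from fitting both profiles to a Fickian model with membrane and MCL in series, corrected by support-only Ds.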

HT-29 [8] = test: Antitumor activity against human HT29 cells implanted in CD1 mouse at 562 umol/kg, ip administered 5 mins after irradiation by excision assay relative to radiation alone; format: functional
Procedure, shortened: (§2)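 Hypoxic-cell excision assay in HT29 xenografts in CD-1 homozygous nude mice. Mice received 20 Gy γ radiation to sterilize oxic tumor cells, then a single i.p. drug dose (HCl salt in saline, 5% DMSO/saline or pH 4.0 lactate buffer) 5 min later. Tumors excised at 18 h and plated for clonogens/g. Log cell kill = log(clonogens/g, radiation only) − log(clonogens/g, radiation plus drug).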

HT-29 [9] = test: Ratio of IC50 for HT29 cells under oxic conditions to hypoxic conditions after 4 hrs; format: functional, Homo sapiens
SiHa [10] = test: Cytotoxicity against human SiHa cells under hypoxic conditions after 4 hrs; format: functional, cell-based
HT-29 [11] = test: Effect on human HT29 cells under hypoxic conditions assessed as drug level causing 10% clonogenic survival; format: functional
Procedure, shortened: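 HT29 suspensions (1 or 2 × 10^6 cells/mL) in serum-free medium were stirred under 5% CO2/95% N2 for 90 min. Drug was added from deoxygenated DMSO stock at a level giving about 10% survival at 1 h, and samples were taken up to 3 h. Clonogenic survival (14 days, methylene blue) was fitted with the HPLC concentration–time data, and the 10% survival exposure was interpolated.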

HT-29 [12] = test: Antitumor activity against human HT29 cells implanted in CD1 mouse assessed as clonogenic survival at 562 umol/kg, ip after 18 hrs relative to control; format: functional
Procedure, shortened: (§3)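 HT29 xenografts in CD-1 homozygous nude mice; single i.p. dose of drug alone, formulated as the HCl salt in 0.9% saline, 5% DMSO/saline or lactate buffer (pH 4.0). Tumors excised 18 h later, dissociated to single-cell suspensions and plated. Clonogens/g of tumor counted; surviving fraction = treated/control clonogens/g.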

[13] = AUC in CD1 mouse at 421 umol/kg, ip; format: ADME, organism-based; details: plasma; procedure, shortened: as §1
[14] = Half life in CD1 mouse at 421 umol/kg, ip; format: ADME, organism-based; details: in vivo; procedure, shortened: as §1
[15] = Cmax in CD1 mouse at 421 umol/kg, ip; format: ADME, organism-based; design: dose 421 umol/kg, route intraperitoneal; details: in vivo; procedure, shortened: as §1
[16] = AUC in CD1 mouse at 750 umol/kg, ip; format: ADME, organism-based; details: plasma; procedure, shortened: as §1
[17] = Cmax in CD1 mouse at 750 umol/kg, ip; format: ADME, organism-based; design: dose 750 umol/kg, route intraperitoneal; details: in vivo; procedure, shortened: as §1
HT-29 [18] = test: Antitumor activity against human HT29 cells implanted in CD1 mouse at 750 umol/kg, ip administered 5 mins after irradiation by excision assay relative to radiation alone; format: functional; procedure, shortened: as §2
[19] = Half life in CD1 mouse at 750 umol/kg, ip; format: ADME, organism-based; details: in vivo; procedure, shortened: as §1
HT-29 [20] = test: Antitumor activity against human HT29 cells implanted in CD1 mouse assessed as clonogenic survival at 750 umol/kg, ip after 18 hrs relative to control; format: functional; procedure, shortened: as §3
[21] = AUC in CD1 mouse at 1000 umol/kg, ip; format: ADME, organism-based; details: plasma; procedure, shortened: as §1
HT-29 [22] = test: Antitumor activity against human HT29 cells implanted in CD1 mouse at 1000 umol/kg, ip administered 5 mins after irradiation by excision assay relative to radiation alone; format: functional; procedure, shortened: as §2
HT-29 [23] = test: Antitumor activity against human HT29 cells implanted in CD1 mouse assessed as clonogenic survival at 1000 umol/kg, ip after 18 hrs relative to control; format: functional; procedure, shortened: as §3
[24] = Cmax in CD1 mouse at 1000 umol/kg, ip; format: ADME, organism-based; design: dose 1000 umol/kg, route intraperitoneal; details: in vivo; procedure, shortened: as §1
[25] = Half life in CD1 mouse at 1000 umol/kg, ip; format: ADME, organism-based; details: in vivo; procedure, shortened: as §1
HT-29 [26] = test: Antitumor activity against human HT29 cells implanted in CD1 mouse assessed as clonogenic survival at 133 umol/kg, ip after 18 hrs relative to control; format: functional; procedure, shortened: as §3
[27] = AUC in CD1 mouse at 133 umol/kg, ip; format: ADME, organism-based; details: plasma; procedure, shortened: as §1
HT-29 [28] = test: Antitumor activity against human HT29 cells implanted in CD1 mouse at 133 umol/kg, ip administered 5 mins after irradiation by excision assay relative to radiation alone; format: functional; procedure, shortened: as §2
[29] = Cmax in CD1 mouse at 133 umol/kg, ip; format: ADME, organism-based; design: dose 133 umol/kg, route intraperitoneal; details: in vivo; procedure, shortened: as §1

Structure (SMILES)	pIC50 (HT-29 [2])	solubility [3] [mM]	Ratio IC50 (SiHa [4])	MTD (Mus musculus)	D (HT-29 [7]) [cm²/s]	Ratio IC50 (HT-29 [9])	pIC50 (SiHa [10])	Activity (HT-29 [11]) [µM·h]	also measured
[O-][n+]1nc(NCCN2CCOCC2)[n+]([O-])c2ccccc21	4.76	> 49	44	562 µmol/kg	3.63e-07	34	5.18	47.5	Cmax [1]: 160 µM; AUC [5]: 105 µM·h; half-life [6]: 16.5 min; LCK (HT-29 [8]): 0.6; LCK (HT-29 [12]): 0.29
CN(C)CCNc1n[n+]([O-])c2ccc(C(C)(C)C)cc2[n+]1[O-]	5.43	38	78	421 µmol/kg	8.63e-07	99	5.96	11.4	AUC [13]: 9.73 µM·h; half-life [14]: 12.5 min; Cmax [15]: 16.1 µM
CCc1ccc2c(c1)[n+]([O-])c(NCCCN1CCOCC1)n[n+]2[O-]	4.98	55	66	1000 µmol/kg		>36	5.25	56.5	AUC [16]: 94.8 µM·h; Cmax [17]: 139 µM; LCK (HT-29 [18]): 0.82; half-life [19]: 24.9 min; LCK (HT-29 [20]): 0.13
CC(C)Oc1ccc2c(c1)[n+]([O-])c(NCCN(C)C)n[n+]2[O-]	5.21	> 55	31	1330 µmol/kg		162	5.49	22.3	AUC [21]: 102 µM·h; LCK (HT-29 [22]): 0.53; LCK (HT-29 [23]): -0.17; Cmax [24]: 123 µM; half-life [25]: 26.1 min
CN(C)CCNc1n[n+]([O-])c2ccc(OCC3CC3)cc2[n+]1[O-]	5.42	43	101	750 µM/g		35	5.68	45.1	AUC [21]: 51.3 µM·h; LCK (HT-29 [22]): -0.06; LCK (HT-29 [23]): -0.14; half-life [25]: 33.9 min
COCCOc1ccc2c(c1)[n+]([O-])c(NCCN(C)C)n[n+]2[O-]	5.30	> 51	401	1330 µM/g		117	5.80	51.8	AUC [5]: 257 µM·h; half-life [6]: 44.9 min; LCK (HT-29 [8]): 0.3; LCK (HT-29 [12]): -0.08
Nc1n[n+]([O-])c2ccccc2[n+]1[O-] [TIRAPAZAMINE]	5.29	8.9		178 µmol/kg	4.04e-07		5.60	24.3	LCK (HT-29 [26]): 0.15; AUC [27]: 49.2 µM·h; LCK (HT-29 [28]): 0.59; Cmax [29]: 61.7 µM
